How the values were obtained:
Lung = test: Biodistribution in lung of C57BL/6J mouse harboring mouse B16-Bl6 cells at 9 to 12 MBq, iv after 2 hrs by PET analysis; format: ADME, organism-based; conditions: in vivo
How it was run: (§1)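 Ex vivo dissection in B16Bl6-bearing C57BL/6J mice (3x10⁵ cells s.c. right shoulder), done at day 10 or 14 after implantation. The ¹⁸F tracer was given i.v. at 9-12 MBq. Mice were killed by CO₂ at 1, 2 or 3 h. Tumor, organs and tissues were excised, weighed and gamma-counted, then decay-corrected and expressed as %ID/g. n=3-6 per group; mean ± SD.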

Mus musculus = test: Biodistribution in tumor of C57BL/6J mouse harboring mouse B16-Bl6 cells at 9 to 12 MBq, iv after 2 hrs by PET analysis; format: ADME, organism-based, Neoplasm; conditions: in vivo
How it was run: (§2)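 Ex vivo biodistribution. C57BL/6J mice bearing subcutaneous B16Bl6 tumours (3x10⁵ cells, shoulder), day 10 or 14, received [18F]tracer iv (9-12 MBq). They were killed by CO₂ at 1, 2 or 3 h. Tumours and organs were excised, weighed and gamma-counted. Results are decay-corrected % ID/g; ratios are tumour over tissue. n=3-6 per group; mean ± SD.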

Stomach = test: Biodistribution in stomach of C57BL/6J mouse harboring mouse B16-Bl6 cells at 9 to 12 MBq, iv after 3 hrs by PET analysis; format: ADME, organism-based; conditions: in vivo; how it was run: as §2
Pancreas = test: Biodistribution in pancreas of C57BL/6J mouse harboring mouse B16-Bl6 cells at 9 to 12 MBq, iv after 1 hr by PET analysis; format: ADME, organism-based; conditions: in vivo; how it was run: as §1
Muscle tissue = test: Biodistribution in muscle of C57BL/6J mouse harboring mouse B16-Bl6 cells at 8 to 12 MBq, iv after 1 hr by PET analysis; format: ADME, organism-based; conditions: in vivo
How it was run: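 C57BL/6J mice were inoculated s.c. on the right shoulder with 3x10⁵ B16Bl6 cells in PBS under isoflurane, and imaged at day 10 or 14 (tumor volume 431.8 ± 154.3 mm³). The ¹⁸F tracer was given i.v. via tail vein, 8-12 MBq (methods: 9-12 MBq/0.15 mL). Under ketamine/xylazine i.p., a 25-min whole-body static PET scan ran at 1 h. ROI %ID/g = counts/g/min ÷ injected dose. n=2-8; mean ± SD.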

Heart [1] = test: Biodistribution in heart of C57BL/6J mouse harboring mouse B16-Bl6 cells at 9 to 12 MBq, iv after 1 hr by PET analysis; format: ADME, organism-based; conditions: in vivo; how it was run: as §1
Nucleic Acid = test: Ratio of drug level in tumor to bone in C57BL/6J mouse harboring mouse B16-Bl6 cells at 9 to 12 MBq, iv after 1 hr by PET analysis; format: ADME, organism-based; conditions: in vivo; how it was run: as §2
Heart [2] = test: Biodistribution in heart of C57BL/6J mouse harboring mouse B16-Bl6 cells at 9 to 12 MBq, iv after 2 hrs by PET analysis; format: ADME, organism-based; conditions: in vivo; how it was run: as §1
[3] = Ratio of drug level in tumor to muscle in C57BL/6J mouse harboring mouse B16-Bl6 cells at 8 to 12 MBq, iv after 1 hr by PET analysis; format: ADME, organism-based; conditions: in vivo
How it was run: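 Static whole-body PET at 1 h after tail-vein injection of [18F]tracer (9-12 MBq/0.15 mL) in C57BL/6J mice carrying subcutaneous B16Bl6 shoulder tumours (3x10⁵ cells), imaged day 10 or 14. Mice under ketamine/xylazine ip. 25 min acquisition, OSEM reconstruction. ROI % ID/g = counts/g/min ÷ injected dose; ratios = tumour % ID/g ÷ organ % ID/g. n=2-8; mean ± SD.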

Spleen = test: Biodistribution in spleen of C57BL/6J mouse harboring mouse B16-Bl6 cells at 9 to 12 MBq, iv after 3 hrs by PET analysis; format: ADME, organism-based; conditions: in vivo; how it was run: as §1
[4] = Stability of the compound in tumor of C57BL/6J mouse harboring mouse B16-Bl6 cells assessed as unchanged drug level at 18 MBq, iv after 30 mins; format: ADME, organism-based, Neoplasm; conditions: read-out: Stability
Liver = test: Stability of the compound in liver of C57BL/6J mouse harboring mouse B16-Bl6 cells assessed as unchanged drug level at 18 MBq, iv after 2 hrs; format: ADME, organism-based; conditions: in vivo
How it was run: (§3)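 Metabolite analysis in six B16Bl6 tumour-bearing mice given 18 MBq iv, killed at 30 min, 1 h or 2 h. Plasma (centrifuged) and bladder urine were injected directly. Pooled tumours, eyes and livers were homogenized in MeOH/NH₄OH 99.8:0.2, centrifuged, filtered and concentrated. Samples ran on radio-HPLC (C18, MeOH/H₂O/NH₄OH gradient) in duplicate; result is % unchanged tracer of total radioactivity.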

[5] = Stability of the compound in eyes of C57BL/6J mouse harboring mouse B16-Bl6 cells assessed as unchanged drug level at 18 MBq, iv after 1 hr; format: ADME, organism-based, Eye; conditions: read-out: Stability; how it was run: as §3
[6] = Stability of the compound in tumor of C57BL/6J mouse harboring mouse B16-Bl6 cells assessed as unchanged drug level at 18 MBq, iv after 2 hrs; format: ADME, organism-based, Neoplasm; conditions: read-out: Stability; how it was run: as §3
[7] = Stability of the compound in urine of C57BL/6J mouse harboring mouse B16-Bl6 cells assessed as unchanged drug level at 18 MBq, iv after 2 hrs; format: ADME, organism-based; conditions: in vivo; how it was run: as §3
[8] = Stability of the compound in eyes of C57BL/6J mouse harboring mouse B16-Bl6 cells assessed as unchanged drug level at 18 MBq, iv after 2 hrs; format: ADME, organism-based, Eye; conditions: read-out: Stability; how it was run: as §3
[9] = Stability of the compound in liver of C57BL/6J mouse harboring mouse B16-Bl6 cells assessed as unchanged drug level at 18 MBq, iv after 1 hr; format: ADME, organism-based; conditions: read-out: Stability; how it was run: as §3
[10] = Stability of the compound in urine of C57BL/6J mouse harboring mouse B16-Bl6 cells assessed as unchanged drug level at 18 MBq, iv after 1 hr; format: ADME, organism-based; conditions: read-out: Stability; how it was run: as §3
Blood = test: Stability of the compound in blood of C57BL/6J mouse harboring mouse B16-Bl6 cells assessed as unchanged drug level at 18 MBq, iv after 2 hrs; format: ADME, organism-based; conditions: in vivo; how it was run: as §3

CCN(CCNC(=O)c1cnc2cc(I)ccc2n1)CCOCCOCCOCCOCCOCCOCCOCC[18F] gave a Drug uptake (Lung) of 1.72 % ID/g, a Drug uptake (Mus musculus) of 5.81 % ID/g and a Drug uptake (Stomach) of 5.39 % ID/g. For the same compound, the Drug uptake (Pancreas) was 2.63 % ID/g, the Drug uptake (Muscle tissue) was 1.01 % ID/g and the Drug uptake (Heart [1]) was 1.58 % ID/g. It also gave a Ratio (Nucleic Acid) of 5.35, a Drug uptake (Heart [2]) of 1.7 % ID/g and a Ratio [3] of 6.62. For the same compound, the Drug uptake (Spleen) was 2.35 % ID/g.

In the case of CCN(CCNC(=O)c1cnc2cc(I)ccc2n1)CCOCCOCCOCC[18F], the remaining at 0.5 h [4] is reported as > 99%, the Drug uptake (Lung) is reported as 1.65 % ID/g and the Stability (Liver) is reported as “Unstable”. For the same compound, the Drug uptake (Mus musculus) was 13.07 % ID/g, the remaining at 1 h [5] was > 99% and the Drug uptake (Stomach) was 2.81 % ID/g. For the same compound, the remaining at 2 h [6] was > 99%, the Stability [7] was “Unstable” and the Drug uptake (Pancreas) was 2.09 % ID/g. For the same compound, the remaining at 2 h [8] was > 99%, the Drug uptake (Muscle tissue) was 1.37 % ID/g and the Drug uptake (Heart [1]) was 2.72 % ID/g. It also gave a remaining at 1 h [9] of 8%, a Ratio (Nucleic Acid) of 10.11 and a Drug uptake (Heart [2]) of 2.14 % ID/g. The Ratio [3] was 11.04, the Drug uptake (Spleen) was 1.87 % ID/g and the remaining at 1 h [10] was 0.1%. For the same compound, the Stability (Blood) was “Unstable”.

— ChEMBL document CHEMBL2440113, “Synthesis, radiofluorination, and in vivo evaluation of novel fluorinated and iodinated radiotracers for PET imaging and targeted radionuclide therapy of melanoma” (J Med Chem, 2013)
